Bioassay records deposited in PubChem by several laboratories.
Arr AP2 block: inhibitors of beta-arrestin/AP2 binding, primary screen, biochemical, GPCR trafficking, flow cytometry | beta-arrestin 1 C-terminal peptide binding to AP2 beta2-adaptin appendage (human) | FITC-arrestin peptide / GST-AP2 beads; AP2 beta2 appendage carries R879A mutation | inhibition, % at 10 µM | 340,000 compounds, 0.31% hits;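 active = inhibition above a set limit, near 3 SD of compounds lacking own fluorescence, cut at about 54% in these data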
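Material – AP2 appendage R879A on GSH beads · Buffer or medium – PBS with 0.05% Tween 20 and 0.1% BSA · Probe or stimulus – fluorescein-tagged arrestin peptide at 50 nM final · Incubation – compound with beads 12 min RT, then probe 1 h RT · Detection – high-throughput flow cytometry of beads, ex 488, em 535 nm · Evaluation – percent response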
HTR5A inv ag: HTR5A inverse agonists in luminescence cell assay, primary screen, counter-screen for OPRM1-OPRD1 heterodimer inverse agonist project, full-deck HTS; HTR5A cell line, inverse agonism; 5-hydroxytryptamine receptor 5A (Homo sapiens), P47898; inhibition, % at 9.3 µM; AID 504634, 2011; 340,000 compounds, 0.083% hits; in the data active = inhibition mostly above about 23%, no sharp cut-off; inactive = mostly below about 18%
Target sequence (P47898 whole entry, looked up): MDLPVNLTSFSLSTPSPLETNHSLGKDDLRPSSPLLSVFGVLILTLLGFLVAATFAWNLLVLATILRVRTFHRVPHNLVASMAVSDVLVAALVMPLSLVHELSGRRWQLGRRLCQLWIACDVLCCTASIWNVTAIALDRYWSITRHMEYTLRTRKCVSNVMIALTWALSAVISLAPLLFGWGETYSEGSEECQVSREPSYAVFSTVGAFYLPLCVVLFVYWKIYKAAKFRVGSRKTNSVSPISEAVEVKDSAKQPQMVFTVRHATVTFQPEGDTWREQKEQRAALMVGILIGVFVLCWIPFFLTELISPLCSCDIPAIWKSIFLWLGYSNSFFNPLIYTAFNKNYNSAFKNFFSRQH
OPRM1-OPRD1 inv: inverse agonists of MOR-DOR heterodimerization, primary screen, cell-based, luminescence. Mu-type opioid receptor (Homo sapiens) + Delta-type opioid receptor (Homo sapiens), …. cell-based MOR-DOR heterodimer luminescence, inverse agonism. inhibition, % at 9.3 µM. 340,000 compounds, 0.21% hits. AID 504357, 2011; in the data active = inhibition above about 22%, passing the limit was not always enough
DAGLB inh: DAGLB lipase inhibitors, primary screen, biochemical, fluorescence, HTS; HEK293T DAGLB membrane lysate, EnzChek fluorogenic substrate; inhibition, % at 5.17 µM; 340,000 compounds, 0.059% hits; AID 504411, 2011; in the data active = inhibition above about 34%
OPRM1-OPRD1 ag: agonists of OPRM1-OPRD1 heterodimerization, primary screen, cell-based, luminescence; 340,000 compounds, 0.3% hits; activation, % at 9.3 µM; AID 504326, 2011; cells; in the data active = activation above about 18%
HTR5A ag: HTR5A agonists in luminescence cell assay, primary screen, counter-screen for OPRM1-OPRD1 heterodimer agonist project, full-deck HTS; activation, % at 9.3 µM; 5-hydroxytryptamine receptor 5A (Homo sapiens), P47898; 340,000 compounds, 0.61% hits; cell-based; in the data active = activation mostly above about 9.5%, no sharp cut-off; inactive = mostly below about 7.6%
Of the large screens only hits and unclear results are named; the others gave an inactive call. The list is not random: actives were taken first. Their share in the collection is about 1.4%.

Cc1ccc(C(=O)O)cc1NC(=S)NC(=O)c1ccc(-c2ccc(Cl)cc2)o1	HTR5A ag 12
Cc1nc2ccc(NS(=O)(=O)c3cccc([N+](=O)[O-])c3)cc2s1	HTR5A ag 9.0
CCCCCCn1c(SCC(=O)NC2CCS(=O)(=O)C2)nc2ccccc2c1=O (stereo unspecified)	none (no result: Arr AP2 block, HTR5A inv ag, OPRM1-OPRD1 inv, OPRM1-OPRD1 ag, HTR5A ag)
CCOc1ccc(NC(=O)c2cc(OC)nc3ccccc23)cc1	HTR5A ag 12
CC(=O)n1cc(N(C(=O)CCl)c2ccc([N+](=O)[O-])cc2)c2ccccc21	OPRM1-OPRD1 ag 20, HTR5A ag 27
CC(=O)N1CCN(c2cc(-c3ccccc3)nc3cc(-c4cccc(Cl)c4)nn23)CC1	none (no result: Arr AP2 block, HTR5A inv ag, OPRM1-OPRD1 inv, OPRM1-OPRD1 ag, HTR5A ag)
Fc1ccc(/C=C2\CCCC3=C2Nc2ncnn2C3c2ccc(F)cc2)cc1 (stereo unspecified)	HTR5A ag 10.5
Cc1c(NCc2nc3ccccc3[nH]2)c(=O)n(-c2ccccc2)n1C	HTR5A ag 12
Cc1ccc(OCCCC(=O)Nc2ccc3c(c2)OCO3)cc1	none
Cc1ccc(/C=N\NC(=O)c2cc(OCC(F)(F)F)ccc2OCC(F)(F)F)cc1	OPRM1-OPRD1 ag 28, HTR5A ag 15
O=C1N=c2ccccc2=C1c1sc(=S)n(NC(=O)c2ccccc2)c1O	none
CCOC(=O)c1c(C)sc2c1N(C(=O)CCl)c1cc(Cl)ccc1S2	OPRM1-OPRD1 ag 36, HTR5A ag 19
CCN(CC)CCCN(Cc1cc2cc3c(cc2[nH]c1=O)OCO3)C(=S)NC	HTR5A ag 11
CCOC(=O)c1c2c(n(C)c1C)C(=O)C(=O)c1ccc(Br)cc1-2	none
Cc1ccc(S(=O)(=O)Nc2ccc(NC(=O)Nc3cccc(C(F)(F)F)c3)cc2)cc1	OPRM1-OPRD1 ag 28, HTR5A ag 21
CCCCCCCCC(=O)c1c(OC)oc(C=O)cc1=O	none (no result: Arr AP2 block, HTR5A inv ag, OPRM1-OPRD1 inv, OPRM1-OPRD1 ag, HTR5A ag)
COc1ccc(CN2CCN(C(=O)c3ccccc3C(=O)c3ccccc3)CC2)cc1F	none (no result: Arr AP2 block, HTR5A inv ag, OPRM1-OPRD1 inv, OPRM1-OPRD1 ag, HTR5A ag)
C/C(=N\Nc1nc2ccccc2[nH]1)c1ccccn1	OPRM1-OPRD1 inv 61
COc1cc(C(=O)ON=C2C3CC4CC(C3)CC2C4)cc(OC)c1OC	HTR5A ag 11.9
CCN(CC)CCNC(=O)c1ccc(NC(=O)c2ccc(-n3cncn3)c([N+](=O)[O-])c2)cc1	none (no result: Arr AP2 block, HTR5A inv ag, OPRM1-OPRD1 inv, OPRM1-OPRD1 ag, HTR5A ag)
Cc1[nH]c2ccccc2c1/C=N/Nc1nc(Nc2ccc(F)cc2)nc(N2CCOCC2)n1	none
Cc1cc2nc(-c3ccc(SCC(=O)Nc4ccc(S(=O)(=O)NC5CC5)cc4)nc3)[nH]c2cc1C	none
C[C@@H]1CN([C@H](C)CO)C(=O)CCCn2cc(nn2)CO[C@H]1CN(C)S(=O)(=O)c1ccc(-c2ccccc2)cc1	none (no result: Arr AP2 block, HTR5A inv ag, OPRM1-OPRD1 inv, OPRM1-OPRD1 ag, HTR5A ag)
Cc1cccc(S(=O)(=O)N(C)C[C@@H]2OCc3cn(nn3)CCCC(=O)N([C@H](C)CO)C[C@H]2C)c1	none (no result: Arr AP2 block, HTR5A inv ag, OPRM1-OPRD1 inv, OPRM1-OPRD1 ag, HTR5A ag)
CCCCN(CCCC)S(=O)(=O)c1ccc2[nH]c(=O)[nH]c2c1	none
O=C(NCc1cccs1)C1CCN(S(=O)(=O)c2cccc3cccnc23)CC1	HTR5A ag 14
CCOc1cc(C(c2c(C)[nH][nH]c2=O)c2c(C)[nH][nH]c2=O)ccc1OC(=O)c1cccc([N+](=O)[O-])c1	none
COc1ccc(N(C(=O)c2snc(C(N)=O)c2N)C(C(=O)NC2CCCC2)c2cccs2)cc1OC (stereo unspecified)	none
Cc1nc(Cc2nnc(SCC(=O)N3c4ccccc4NC(=O)C3(C)C)o2)cs1	none (no result: Arr AP2 block, HTR5A inv ag, OPRM1-OPRD1 inv, OPRM1-OPRD1 ag, HTR5A ag)
COc1cccc(NC(=O)Cn2c(=O)n(-c3cc(OC)c(OC)c(OC)c3)c(=O)c3ccccc32)c1	none
COc1ccccc1OCCC(=O)OCC(=O)Nc1ccc2c(c1)OCCO2	HTR5A ag 8.6
O=Cc1[nH]c2ccccc2c1N(C(=O)CCl)c1ccc([N+](=O)[O-])cc1	none
CCN(CC)C(=O)C1=C(C)N(Cc2ccc(OC)cc2)C(=O)C(CC(=O)NC2CCCC2)C1 (stereo unspecified)	none (no result: Arr AP2 block, HTR5A inv ag, OPRM1-OPRD1 inv, OPRM1-OPRD1 ag, HTR5A ag)
CCOC(=O)c1c(NC(=O)CN2CCCCC2)sc(CN(C)C)c1-c1ccccc1	HTR5A ag 8.1
Nc1ccc2c(c1)-c1ccc(F)cc1C2=O	none
C[C@@H]1CN([C@H](C)CO)C(=O)CCCn2nncc2CO[C@H]1CN(C)Cc1cccc(O)c1	none (no result: Arr AP2 block, HTR5A inv ag, OPRM1-OPRD1 inv, OPRM1-OPRD1 ag, HTR5A ag)
CCOc1cc(C(c2c(C)[nH][nH]c2=O)c2c(C)[nH][nH]c2=O)ccc1OCc1ccc([N+](=O)[O-])cc1	HTR5A ag 11
O=C(NCc1nnc(SCC(=O)N2CCCCCC2)o1)c1ccco1	HTR5A ag 11
CCN(CC)S(=O)(=O)c1ccc2[nH]c(=O)[nH]c2c1	HTR5A ag 9.5
O=C(CN1C(=O)NC2(CCCC2)C1=O)N1CCN(S(=O)(=O)c2ccccc2[N+](=O)[O-])CC1	HTR5A ag 9.5
O=C(/C=C/c1ccc(Cl)cc1)NCc1cccs1	HTR5A ag 13.1
N=c1n(Cc2ccccc2)c2ccccc2n1CC(O)COc1ccc(Cl)cc1Cl (stereo unspecified)	OPRM1-OPRD1 ag 31, HTR5A ag 31
COc1ccccc1C(=O)N/C(=C\c1cn(C)c2ccccc12)C(=O)N1CCOCC1	HTR5A ag 11
O=C1Nc2ccccc2SC1=Cc1ccccc1	none (no result: Arr AP2 block, HTR5A inv ag, OPRM1-OPRD1 inv, OPRM1-OPRD1 ag, HTR5A ag)
Cc1ccc(NS(=O)(=O)c2ccc(NC(=O)c3cccs3)cc2)cc1	HTR5A ag 8.3
CC(=O)Nc1nonc1NC(C)=O	none
CCCCCCCCCCCCCCCC[N+](C)(C)Cc1ccc(F)cc1	HTR5A ag 11
COc1ccc(CN(C)C(=O)c2cccc(NC(=O)CC3SC(N4CCCCC4)=NC3=O)c2)c(OC)c1 (stereo unspecified)	HTR5A ag 11
O=S(=O)(Nc1ccc(-c2ccc3nncn3n2)cc1)c1ccc(Cl)s1	HTR5A ag 10
c1ccc(N2CCN(c3ncnc4c3oc3ccccc34)CC2)cc1	HTR5A ag 14
CN(CCNC(=O)C1CCN(c2ncnc3c2nc2n3CCCCC2)CC1)Cc1ccccc1	HTR5A ag 11
O=C(NCCc1ccccn1)c1ccc(OC2CCN(CCc3ccccc3)CC2)cc1	none
